# Laboratory results: ChEMBL document CHEMBL1126849, “Synthesis of A-ring fluorinated derivatives of (17 alpha,20E/Z)-[125I]iodovinylestradiols: effect on receptor binding and receptor-mediated target tissue uptake” (J Med Chem, 1993)
# Key:
# Conditions in all cases: in vivo
# Rattus norvegicus [1] = test: Biodistribution in thyroid of Immature Female rat after 12 hour administration of 3 micro Ci (111 kBq) in the absence of 60 microg estradiol; type: ADME, organism-based, Thyroid gland
# Summary of the method: (§1)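 Immature female Long Evans rats (21–24 days, 45–70 g), three to five per group, given 125I-labeled steroid (3 μCi, 111 kBq) by lateral tail vein without anesthesia. Vehicle: ethanol diluted in saline with 1% Tween-80, final ethanol 9%, 0.22 μm filtered. +E2 groups received 60 μg unlabeled estradiol co-injected. Killed under ether at set times; tissues KCl-washed, blotted, weighed, gamma counted; %ID/g, mean with SE.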
# Rattus norvegicus [2] = test: Biodistribution in thyroid of Immature Female rat after 1 hr administration of 3 micro Ci (111 kBq) in the absence of 60 microg estradiol; type: ADME, organism-based, Thyroid gland; summary of the method: as §1
# Rattus norvegicus [3] = test: Biodistribution in thyroid of Immature Female rat after 3 hour administration of 3 micro Ci (111 kBq) in the absence of 60 microg estradiol; type: ADME, organism-based, Thyroid gland; summary of the method: as §1
# Rattus norvegicus [4] = test: Biodistribution in blood of Immature Female rat after 1 hr administration of 3 micro Ci (111 kBq) in the presence of (+E2); type: ADME, organism-based
# Summary of the method: (§2)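 Immature female Long Evans rats (21–24 days, 45–70 g), unanesthetized in retention cages, given 3 µCi (111 kBq) 125I-labeled steroid i.v. via lateral tail vein. Vehicle was ethanol diluted in saline containing 1% Tween-80, giving 9% ethanol final. The blocking group received 60 µg unlabeled estradiol co-injected. Rats were killed under ether by axillary bleeding, and tissues were KCl-washed and gamma-counted. Data are %ID/g, mean ± SE, n=3–5.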
# Rattus norvegicus [5] = test: Biodistribution in blood of Immature Female rat after 5 hour administration of 3 micro Ci (111 kBq) in the absence of 60 microg estradiol; type: ADME, organism-based; summary of the method: as §2
# Rattus norvegicus [6] = test: Biodistribution in fat of Immature Female rat after 12 hour administration of 3 micro Ci (111 kBq) in the absence of 60 microg estradiol; type: ADME, organism-based, Adipose tissue; summary of the method: as §2
# Rattus norvegicus [7] = test: Biodistribution in fat of Immature Female rat after 3 hour administration of 3 micro Ci (111 kBq) in the absence of 60 microg estradiol; type: ADME, organism-based, Adipose tissue; summary of the method: as §2
# Rattus norvegicus [8] = test: Biodistribution in uterus of Immature Female rat after 5 hour administration of 3 micro Ci (111 kBq) in the absence of 60 microg estradiol; type: ADME, organism-based
# Summary of the method: (§3)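 Immature female Long Evans rats (21–24 days, 45–70 g), 3–5 per group, unanesthetized in retention cages, given 3 μCi (111 kBq) 125I-labeled steroid by lateral tail vein. Vehicle: ethanol diluted with saline containing 1% Tween-80, final ethanol 9%. +E2 group co-injected 60 μg unlabeled estradiol (1 h only). Killed under ether; tissues KCl-washed, weighed, gamma-counted. Output: %ID/g (mean, SE) and uterus to blood or nontarget (muscle, spleen, lungs) ratios.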
# Rattus norvegicus [9] = test: Biodistribution in uterus / blood of Immature Female rat after 12 hour administration of 3 micro Ci (111 kBq) in the absence of 60 microg estradiol; type: ADME, organism-based
# Summary of the method: (§4)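 Same in vivo procedure: immature female Long Evans rats (21–24 days), three to five per group, 3 μCi (111 kBq) tracer i.v. via tail vein in 9% ethanol/saline/1% Tween-80, ± 60 μg estradiol co-injected at 1 h. Uterus %ID/g (gamma counting) divided by blood, or by nontarget organ (muscle, spleen, lungs), %ID/g to give ratios.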
# Rattus norvegicus [10] = test: Biodistribution in muscle of Immature Female rat after 12 hour administration of 3 micro Ci (111 kBq) in the absence of 60 microg estradiol; type: ADME, organism-based, Muscle tissue; summary of the method: as §1
# Rattus norvegicus [11] = test: Biodistribution in muscle of Immature Female rat after 1 hr administration of 3 micro Ci (111 kBq) in the presence of (+E2); type: ADME, organism-based, Muscle tissue; summary of the method: as §1
# Rattus norvegicus [12] = test: Biodistribution in muscle of Immature Female rat after 3 hour administration of 3 micro Ci (111 kBq) in the absence of 60 microg estradiol; type: ADME, organism-based, Muscle tissue; summary of the method: as §1
# Rattus norvegicus [13] = test: Biodistribution in spleen of Immature Female rat after 12 hour administration of 3 micro Ci (111 kBq) in the absence of 60 microg estradiol; type: ADME, organism-based; summary of the method: as §1
# Rattus norvegicus [14] = test: Biodistribution in spleen of Immature Female rat after 1 hr administration of 3 micro Ci (111 kBq) in the presence of (+E2); type: ADME, organism-based; summary of the method: as §1
# Rattus norvegicus [15] = test: Biodistribution in spleen of Immature Female rat after 3 hour administration of 3 micro Ci (111 kBq) in the absence of 60 microg estradiol; type: ADME, organism-based; summary of the method: as §1
# Rattus norvegicus [16] = test: Biodistribution in uterus / spleen, muscle, lungs of Immature Female rat after 3 hour administration of 3 micro Ci (111 kBq) in the absence of 60 microg estradiol; type: ADME, organism-based; summary of the method: as §4
# Rattus norvegicus [17] = test: Biodistribution in kidney of Immature Female rat after 1 hr administration of 3 micro Ci (111 kBq) in the absence of 60 microg estradiol; type: ADME, organism-based; summary of the method: as §2
# Rattus norvegicus [18] = test: Biodistribution in liver of Immature Female rat after 1 hr administration of 3 micro Ci (111 kBq) in the absence of 60 microg estradiol; type: ADME, organism-based; summary of the method: as §2
# Rattus norvegicus [19] = test: Biodistribution in liver of Immature Female rat after 3 hour administration of 3 micro Ci (111 kBq) in the absence of 60 microg estradiol; type: ADME, organism-based; summary of the method: as §2
# Rattus norvegicus [20] = test: Biodistribution in lungs of Immature Female rat after 1 hr administration of 3 micro Ci (111 kBq) in the absence of 60 microg estradiol; type: ADME, organism-based, Lung; summary of the method: as §2
# Rattus norvegicus [21] = test: Biodistribution in uterus / blood of Immature Female rat after 3 hour administration of 3 micro Ci (111 kBq) in the absence of 60 microg estradiol; type: ADME, organism-based; summary of the method: as §4
# Rattus norvegicus [22] = test: Biodistribution in uterus / blood of Immature Female rat after 5 hour administration of 3 micro Ci (111 kBq) in the absence of 60 microg estradiol; type: ADME, organism-based; summary of the method: as §4
# Rattus norvegicus [23] = test: Biodistribution in uterus of Immature Female rat after 1 hr administration of 3 micro Ci (111 kBq) in the absence of 60 microg estradiol; type: ADME, organism-based; summary of the method: as §3
# Rattus norvegicus [24] = test: Biodistribution in uterus of Immature Female rat after 1 hr administration of 3 micro Ci (111 kBq) in the presence of (+E2); type: ADME, organism-based; summary of the method: as §3
# Rattus norvegicus [25] = test: Biodistribution in uterus/blood of immature female rat after 12 hour administration of 3 micro Ci (111 kBq) in the absence of 60 microg estradiol; type: ADME, organism-based; summary of the method: as §3
# Rattus norvegicus [26] = test: Biodistribution in uterus/spleen, muscle, lungs of immature female rat after 12 hour administration of 3 micro Ci (111 kBq) in the absence of 60 microg estradiol; type: ADME, organism-based; summary of the method: as §3
# Rattus norvegicus [27] = test: Biodistribution in uterus/spleen, muscle, lungs of immature female rat after 1 hr administration of 3 micro Ci (111 kBq) in the absence of 60 microg estradiol; type: ADME, organism-based; summary of the method: as §3
# Rattus norvegicus [28] = test: Biodistribution in uterus/spleen, muscle, lungs of immature female rat after 1 hr administration of 3 micro Ci (111 kBq) in the presence of (+E2); type: ADME, organism-based; summary of the method: as §3
# Rattus norvegicus [29] = test: Biodistribution in uterus/spleen, muscle, lungs of immature female rat after 5 hour administration of 3 micro Ci (111 kBq) in the absence of 60 microg estradiol; type: ADME, organism-based; summary of the method: as §3
# Rattus norvegicus [30] = test: Biodistribution in liver of Iimmature female rat after 3 hour administration of 3 micro Ci (111 kBq) in the absence of 60 microg estradiol; type: ADME, organism-based; summary of the method: as §2
# Rattus norvegicus [31] = test: Biodistribution in uterus/spleen, muscle, lungs of immature female rat after 3 hour administration of 3 micro Ci (111 kBq) in the absence of 60 microg estradiol; type: ADME, organism-based; summary of the method: as §3
smiles,measurement,setting,value
CO[C@H]1C[C@@]2(C)[C@@H](CC[C@@]2(O)/C=C\I)[C@@H]2CCc3cc(O)c(F)cc3[C@H]21,ID/g,Rattus norvegicus [1],1899%
same,ID/g,Rattus norvegicus [2],217%
same,ID/g,Rattus norvegicus [3],882%
same,ID/g,Rattus norvegicus [4],0.87%
same,ID/g,Rattus norvegicus [5],0.34%
same,ID/g,Rattus norvegicus [6],0.13%
same,ID/g,Rattus norvegicus [7],1.15%
same,ID/g,Rattus norvegicus [8],8.81%
same,ID/g,Rattus norvegicus [9],50.35%
same,ID/g,Rattus norvegicus [10],0.1%
same,ID/g,Rattus norvegicus [11],2.3%
same,ID/g,Rattus norvegicus [12],0.38%
same,ID/g,Rattus norvegicus [13],0.22%
same,ID/g,Rattus norvegicus [14],5.3%
same,ID/g,Rattus norvegicus [15],0.39%
same,ID/g,Rattus norvegicus [16],21.65%
same,ID/g,Rattus norvegicus [17],1.56%
same,ID/g,Rattus norvegicus [18],2.04%
same,ID/g,Rattus norvegicus [19],1.51%
same,ID/g,Rattus norvegicus [20],0.76%
same,ID/g,Rattus norvegicus [21],21.19%
same,ID/g,Rattus norvegicus [22],27.8%
same,ID/g,Rattus norvegicus [23],8.36%
same,ID/g,Rattus norvegicus [24],0.94%
CO[C@H]1C[C@@]2(C)[C@@H](CC[C@@]2(O)/C=C/I)[C@@H]2CCc3c(ccc(O)c3F)[C@H]21,ID/g,Rattus norvegicus [1],475%
same,ID/g,Rattus norvegicus [2],61%
same,ID/g,Rattus norvegicus [3],126%
same,ID/g,Rattus norvegicus [4],0.28%
same,ID/g,Rattus norvegicus [5],0.17%
same,ID/g,Rattus norvegicus [6],0.83%
same,ID/g,Rattus norvegicus [7],2.04%
same,ID/g,Rattus norvegicus [8],12.04%
same,ID/g,Rattus norvegicus [9],122.53%
same,ID/g,Rattus norvegicus [10],0.25%
same,ID/g,Rattus norvegicus [11],0.91%
same,ID/g,Rattus norvegicus [12],0.56%
same,ID/g,Rattus norvegicus [13],0.22%
same,ID/g,Rattus norvegicus [14],0.78%
same,ID/g,Rattus norvegicus [15],0.48%
same,ID/g,Rattus norvegicus [16],16.64%
same,ID/g,Rattus norvegicus [17],2.03%
same,ID/g,Rattus norvegicus [18],3.32%
same,ID/g,Rattus norvegicus [19],2.65%
same,ID/g,Rattus norvegicus [20],1.07%
same,ID/g,Rattus norvegicus [21],44.23%
same,ID/g,Rattus norvegicus [22],68.66%
same,ID/g,Rattus norvegicus [23],8.02%
same,ID/g,Rattus norvegicus [24],1.02%
C[C@]12CC[C@@H]3c4cc(F)c(O)cc4CC[C@H]3[C@@H]1CC[C@@]2(O)/C=C/I,ID/g,Rattus norvegicus [25],0.92%
same,ID/g,Rattus norvegicus [26],1.25%
same,ID/g,Rattus norvegicus [27],1.42%
same,ID/g,Rattus norvegicus [28],0.81%
same,ID/g,Rattus norvegicus [29],1.14%
same,ID/g,Rattus norvegicus [30],2.87%
same,ID/g,Rattus norvegicus [31],1.49%
